Data from ChEMBL document CHEMBL4325904 (Eur J Med Chem, 2019).
Activity calls are given as the source filed them. No cut-off for these calls is given here.

What was measured:
[1] = target: Histone deacetylase 1 (Homo sapiens, UniProt Q13547); assay: Inhibition of recombinant full length C-terminal FLAG/His-tagged human HDAC1 (1 to 482 residues) expressed in sf21 cells using RHK-K(Ac)-AMC as substrate by fluorimetric assay
[2] = target: Histone deacetylase 5 (Homo sapiens, UniProt Q9UQL6); assay: Inhibition of recombinant C-terminal His-tagged human HDAC5 (656 to 1122 residues) expressed in insect cells using Boc-K(Ac)-AMC as substrate by fluorimetric assay
[3] = target: Histone deacetylase 9 (Homo sapiens, UniProt Q9UKV0); assay: Inhibition of human HDAC9 using Boc-Lys(trifluoroacetyl)-AMC as substrate by fluorimetric assay
[4] = target: T1, Polyamine deacetylase HDAC10 (Homo sapiens, UniProt Q969S8); assay: Inhibition of human HDAC10 using RHKK-Ac as substrate by fluorimetric assay
T1 sequence (Q969S8 whole entry): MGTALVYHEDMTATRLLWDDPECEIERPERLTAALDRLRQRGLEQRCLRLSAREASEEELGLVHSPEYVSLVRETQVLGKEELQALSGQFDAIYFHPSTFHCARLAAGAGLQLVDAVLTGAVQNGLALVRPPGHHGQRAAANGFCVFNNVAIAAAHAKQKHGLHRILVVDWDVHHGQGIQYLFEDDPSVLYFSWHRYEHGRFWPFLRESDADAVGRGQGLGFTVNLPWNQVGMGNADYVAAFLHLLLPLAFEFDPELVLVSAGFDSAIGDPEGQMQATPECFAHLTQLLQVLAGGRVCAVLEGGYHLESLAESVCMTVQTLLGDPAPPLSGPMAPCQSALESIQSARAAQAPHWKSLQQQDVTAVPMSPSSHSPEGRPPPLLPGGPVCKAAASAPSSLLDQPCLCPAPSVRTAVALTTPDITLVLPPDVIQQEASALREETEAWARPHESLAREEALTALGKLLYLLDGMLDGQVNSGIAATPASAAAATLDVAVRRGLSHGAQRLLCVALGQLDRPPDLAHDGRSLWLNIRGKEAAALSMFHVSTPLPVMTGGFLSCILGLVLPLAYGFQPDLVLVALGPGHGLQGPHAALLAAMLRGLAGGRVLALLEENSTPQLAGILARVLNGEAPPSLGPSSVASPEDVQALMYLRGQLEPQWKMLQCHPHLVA

[5] = species: Homo sapiens; assay: Selectivity ratio of IC50 for recombinant full length C-terminal FLAG/His-tagged human HDAC1 (1 to 482 residues) to IC50 for recombinant N-terminal GST-tagged human HDAC6 (1 to 1215 residues)
[6] = species: Homo sapiens; assay: Selectivity ratio of IC50 for recombinant full length C-terminal GST-tagged human HDAC2 (1 to 488 residues) to IC50 for recombinant N-terminal GST-tagged human HDAC6 (1 to 1215 residues)
[7] = species: Homo sapiens; assay: Selectivity ratio of IC50 for human recombinant full length C-terminal His-tagged HDAC3 (1 to 428 residues)/N-terminal GST-tagged NCOR2 (395 to 489 residues) to IC50 for recombinant N-terminal GST-tagged human HDAC6 (1 to 1215 residues)
[8] = species: Homo sapiens; assay: Selectivity ratio of IC50 for recombinant N-terminal GST-tagged /C-terminal His-tagged human HDAC4 (627 to 1084 residues) to IC50 for recombinant N-terminal GST-tagged human HDAC6 (1 to 1215 residues)
[9] = species: Homo sapiens; assay: Selectivity ratio of IC50 for recombinant C-terminal His-tagged human HDAC5 (656 to 1122 residues) to IC50 for recombinant N-terminal GST-tagged human HDAC6 (1 to 1215 residues)
[10] = species: Homo sapiens; assay: Selectivity ratio of IC50 for recombinant N-terminal GST-tagged human HDAC7 (518 to 991 residues) to IC50 for recombinant N-terminal GST-tagged human HDAC6 (1 to 1215 residues)
[11] = species: Homo sapiens; assay: Selectivity ratio of IC50 for human HDAC10 to IC50 for recombinant N-terminal GST-tagged human HDAC6 (1 to 1215 residues)
[12] = tested on: Kasumi 1; assay: Antiproliferative activity against human Kasumi-1 cells after 72 hrs by resazurin dye-based assay; assay type: functional, cell-based; conditions: Kasumi 1, 72 h
In short: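 KASUMI-1 cells incubated with compounds for 72 hr; viability read with resazurin reagent. IC50 taken as the mean of three experiments, each run in duplicate.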

[13] = Drug uptake in zebrafish embryo vasculature at 1 to 20 uM administered from 24 to 50 hrs post fertilization for 24 hrs and measured after 72 hrs by fluorescence microscopic analysis; assay type: ADME, Danio rerio; conditions: in vivo
In short: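 Zebrafish embryos treated with 1, 10 or 20 µM from 24–50 hpf, with 0 µM controls; trunk and tail imaged at 72 hpf by fluorescence microscopy (λex 480 nm, λem 517 nm).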

[14] = tested on: Danio rerio; assay: Antiangiogenic activity in zebrafish embryo assessed as effect on blood vessel development at 10 uM administered from 24 to 50 hrs post fertilization for 24 hrs and measured after 72 hrs by alkaline phosphatase assay; assay type: functional, organism-based
In short: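 Zebrafish embryos exposed at 10 µM from 24–50 hpf alongside vehicle-only controls; at 72 hpf embryos stained with alkaline phosphatase to visualise blood vessels.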

Histone deacetylase 1, sequence (Q13547 whole entry, the tested form may be a part): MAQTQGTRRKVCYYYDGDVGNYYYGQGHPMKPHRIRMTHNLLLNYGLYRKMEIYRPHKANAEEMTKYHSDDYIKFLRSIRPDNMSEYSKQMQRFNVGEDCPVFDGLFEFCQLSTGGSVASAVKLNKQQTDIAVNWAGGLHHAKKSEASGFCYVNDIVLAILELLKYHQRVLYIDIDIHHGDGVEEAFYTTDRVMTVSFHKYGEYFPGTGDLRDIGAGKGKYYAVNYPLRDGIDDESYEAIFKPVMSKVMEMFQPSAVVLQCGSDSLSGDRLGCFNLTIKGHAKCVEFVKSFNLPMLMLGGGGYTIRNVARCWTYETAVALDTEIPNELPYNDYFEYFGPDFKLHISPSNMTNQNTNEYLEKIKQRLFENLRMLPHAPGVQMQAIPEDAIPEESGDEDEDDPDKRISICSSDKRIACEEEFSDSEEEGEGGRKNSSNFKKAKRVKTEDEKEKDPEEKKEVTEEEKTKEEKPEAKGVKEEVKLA
Histone deacetylase 5, sequence (Q9UQL6 whole entry, the tested form may be a part): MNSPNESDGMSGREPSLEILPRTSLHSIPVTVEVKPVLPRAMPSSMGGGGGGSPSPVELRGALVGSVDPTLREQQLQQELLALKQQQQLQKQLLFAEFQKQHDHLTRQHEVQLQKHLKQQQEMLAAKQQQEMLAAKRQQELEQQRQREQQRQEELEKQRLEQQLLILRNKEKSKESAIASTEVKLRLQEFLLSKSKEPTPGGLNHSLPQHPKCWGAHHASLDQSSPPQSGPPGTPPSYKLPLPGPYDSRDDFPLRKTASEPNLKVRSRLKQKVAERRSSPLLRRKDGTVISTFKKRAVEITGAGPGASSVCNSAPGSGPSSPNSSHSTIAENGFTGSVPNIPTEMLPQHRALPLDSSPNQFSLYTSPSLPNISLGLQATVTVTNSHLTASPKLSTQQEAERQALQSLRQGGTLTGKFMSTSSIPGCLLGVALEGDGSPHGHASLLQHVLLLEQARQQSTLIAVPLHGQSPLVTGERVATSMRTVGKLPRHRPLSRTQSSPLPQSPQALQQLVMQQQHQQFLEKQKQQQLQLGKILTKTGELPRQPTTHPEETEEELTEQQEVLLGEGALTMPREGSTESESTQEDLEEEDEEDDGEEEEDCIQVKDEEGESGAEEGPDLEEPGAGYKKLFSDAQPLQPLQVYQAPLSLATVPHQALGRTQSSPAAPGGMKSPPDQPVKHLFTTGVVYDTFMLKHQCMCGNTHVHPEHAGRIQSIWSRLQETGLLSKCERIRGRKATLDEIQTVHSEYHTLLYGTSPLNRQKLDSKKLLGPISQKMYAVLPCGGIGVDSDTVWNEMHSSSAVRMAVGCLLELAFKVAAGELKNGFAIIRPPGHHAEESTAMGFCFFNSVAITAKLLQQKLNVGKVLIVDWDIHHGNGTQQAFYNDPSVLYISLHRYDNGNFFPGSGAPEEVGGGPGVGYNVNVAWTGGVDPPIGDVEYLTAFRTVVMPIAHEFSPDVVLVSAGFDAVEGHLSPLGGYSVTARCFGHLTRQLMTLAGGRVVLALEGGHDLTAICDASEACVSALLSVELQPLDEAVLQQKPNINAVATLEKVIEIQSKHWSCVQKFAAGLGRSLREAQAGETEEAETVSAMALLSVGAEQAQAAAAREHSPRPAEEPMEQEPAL
Histone deacetylase 9, sequence (Q9UKV0 whole entry): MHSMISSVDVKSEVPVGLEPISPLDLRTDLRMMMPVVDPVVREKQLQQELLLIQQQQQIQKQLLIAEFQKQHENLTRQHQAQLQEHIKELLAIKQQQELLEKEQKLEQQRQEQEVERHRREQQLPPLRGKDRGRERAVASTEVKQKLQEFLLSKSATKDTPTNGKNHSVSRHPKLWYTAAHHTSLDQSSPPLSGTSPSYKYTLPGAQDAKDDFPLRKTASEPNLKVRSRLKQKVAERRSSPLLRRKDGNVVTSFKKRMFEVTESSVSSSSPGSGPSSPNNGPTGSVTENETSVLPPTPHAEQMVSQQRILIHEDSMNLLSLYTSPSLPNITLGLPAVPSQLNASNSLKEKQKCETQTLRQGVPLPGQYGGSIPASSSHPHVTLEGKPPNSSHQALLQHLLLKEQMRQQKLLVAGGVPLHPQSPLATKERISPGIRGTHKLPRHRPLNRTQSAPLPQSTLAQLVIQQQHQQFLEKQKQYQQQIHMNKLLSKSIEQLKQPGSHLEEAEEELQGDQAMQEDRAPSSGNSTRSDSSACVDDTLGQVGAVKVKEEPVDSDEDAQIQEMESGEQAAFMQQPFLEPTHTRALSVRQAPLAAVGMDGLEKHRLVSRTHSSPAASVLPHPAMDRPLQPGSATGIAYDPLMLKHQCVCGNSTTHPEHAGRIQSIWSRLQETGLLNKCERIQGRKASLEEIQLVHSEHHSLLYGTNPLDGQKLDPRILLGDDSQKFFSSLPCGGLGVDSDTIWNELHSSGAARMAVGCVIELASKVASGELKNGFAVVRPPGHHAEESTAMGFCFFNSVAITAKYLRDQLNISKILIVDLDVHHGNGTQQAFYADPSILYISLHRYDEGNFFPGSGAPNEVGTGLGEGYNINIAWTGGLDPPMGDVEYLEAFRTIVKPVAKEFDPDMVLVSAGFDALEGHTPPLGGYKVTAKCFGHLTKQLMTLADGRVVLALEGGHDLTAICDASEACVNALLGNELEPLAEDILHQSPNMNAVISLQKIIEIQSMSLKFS

SMILES	IC50 [1] [nM]	IC50 [2] [nM]	IC50 [3] [nM]	IC50 [4] [nM]	Ratio IC50 [5]	Ratio IC50 [6]	Ratio IC50 [7]	Ratio IC50 [8]	Ratio IC50 [9]	Ratio IC50 [10]	Ratio IC50 [11]	IC50 [12] [nM]	Drug uptake [13]	Activity [14]
O=C(CCCCCN1C(=O)c2cccc3c(NCc4ccccc4)ccc(c23)C1=O)NO	1980	3400	9300	660	560 to 566	240	100 to 103	1500	970	910	190	360	Active	Active
CCCNc1ccc2c3c(cccc13)C(=O)N(CCCCCC(=O)NO)C2=O	590	5300	> 10000	320	120 to 123	88	23	> 2000	1100	1900	67	96	Active	Active
